Columns and labels:
Glycine max [1] = assay: Phytotoxicity against Glycine max (soybean) assessed as growth inhibition at 15 g/ha pre-emergence treatment measured after 15 days by crop-selectivity assay; type: organism-based; conditions: in vivo, other, 360 h
Chenopodium album [2] = assay: Herbicidal activity against fat hen Chenopodium album assessed as weed growth inhibition at 75 g/ha pre-emergence treatment […]; type: functional; conditions: read-out: GI
In short: (§1)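 Pot-grown plants in the greenhouse, in clay soil (pH 6.5, 1.6% organic matter, 37.3% clay, CEC 12.1 cmol/kg). Compound was made up as a 100 g/L emulsified concentrate (DMF, Tween-80), diluted in water and sprayed at 75 g ai/ha. Pre-emergence spraying was 24 h after sowing; post-emergence at two-leaf (dicots) or one-leaf (monocots) stage. Untreated and DMF controls. Percent growth inhibition scored visually 15 days post-treatment.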

[3] = Phytotoxicity against Brassica rapa subsp. oleifera assessed as growth inhibition at 15 g/ha post-emergence treatment measured after 15 days by crop-selectivity assay; type: organism-based; conditions: in vivo, read-out: GI
Gossypium [4] = assay: Phytotoxicity against Gossypium (cotton) assessed as growth inhibition at 15 g/ha pre-emergence treatment measured after 15 days by crop-selectivity assay; type: organism-based; conditions: in vivo, other, 360 h
Setaria viridis [5] = assay: Herbicidal activity against Setaria viridis (green foxtail) assessed as weed growth inhibition at 75 g/ha post-emergence treatment […]; type: functional; conditions: read-out: GI; in short: as §1
Digitaria sanguinalis [6] = assay: Herbicidal activity against crabgrass Digitaria sanguinalis(hairy crabgrass) assessed as weed growth inhibition at 75 g/ha pre-emergence treatment […]; type: functional; conditions: read-out: GI; in short: as §1
Amaranthus blitum = assay: Herbicidal activity against Amaranthus blitum assessed as weed growth inhibition at 75 g/ha pre-emergence treatment […]; type: functional; conditions: read-out: GI; in short: as §1
[7] = Phytotoxicity against Gossypium (cotton) assessed as growth inhibition at 15 g/ha post-emergence treatment measured after 15 days by crop-selectivity assay; type: organism-based; conditions: in vivo, read-out: GI
[8] = Phytotoxicity against Brassica rapa subsp. oleifera assessed as growth inhibition at 75 g/ha pre-emergence treatment measured after 15 days by crop-selectivity assay; type: organism-based; conditions: in vivo, read-out: GI
[9] = Phytotoxicity against Glycine max (soybean) assessed as growth inhibition at 15 g/ha post-emergence treatment measured after 15 days by crop-selectivity assay; type: organism-based; conditions: in vivo, read-out: GI
Triticum aestivum = assay: Phytotoxicity against Triticum aestivum (wheat) assessed as growth inhibition at 7.5 g/ha pre-emergence treatment measured after 15 days by crop-selectivity assay; type: organism-based; conditions: in vivo, other, 360 h
In short: (§2)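 Compounds were formulated as 100 g/L emulsifiable concentrates, with DMF as solvent and Tween-80 as emulsifier, then diluted in water to the required rate. They were sprayed on pot-grown plants in a greenhouse, in clay soil (pH 6.5, 1.6% organic matter, 37.3% clay, CEC 12.1 cmol/kg). Untreated and DMF-treated plants served as controls. Percent growth inhibition was scored visually 15 days after treatment.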

[10] = Phytotoxicity against Brassica rapa subsp. oleifera assessed as growth inhibition at 30 g/ha post-emergence treatment measured after 15 days by crop-selectivity assay; type: organism-based; conditions: in vivo, read-out: GI
[11] = test system: Brassica rapa subsp. oleifera; assay: Phytotoxicity against Brassica rapa subsp. oleifera assessed as growth inhibition at 15 g/ha pre-emergence treatment measured after 15 days by crop-selectivity assay; type: organism-based; conditions: in vivo, other, 360 h
Zea mays [12] = assay: Phytotoxicity against Zea mays (maize) assessed as growth inhibition at 7.5 g/ha pre-emergence treatment measured after 15 days by crop-selectivity assay; type: organism-based; conditions: in vivo, other, 360 h; in short: as §2
Digitaria sanguinalis [13] = assay: Herbicidal activity against crabgrass Digitaria sanguinalis(hairy crabgrass) assessed as weed growth inhibition at post-emergence treatment […]; type: functional, organism-based; in short: as §1
Echinochloa crus-galli [14] = assay: Herbicidal activity against Echinochloa crus-galli (barnyard grass) (barnyard grass) assessed as weed growth inhibition at 75 g/ha pre-emergence treatment […]; type: functional; conditions: read-out: GI; in short: as §1
[15] = Phytotoxicity against Oryza sativa (rice) assessed as growth inhibition at 30 g/ha post-emergence treatment measured after 15 days by crop-selectivity assay; type: organism-based; conditions: in vivo, read-out: GI
[16] = Phytotoxicity against Glycine max (soybean) assessed as growth inhibition at 7.5 g/ha post-emergence treatment measured after 15 days by crop-selectivity assay; type: organism-based; conditions: in vivo, read-out: GI
Gossypium [17] = assay: Phytotoxicity against Gossypium (cotton) assessed as growth inhibition at 30 g/ha pre-emergence treatment measured after 15 days by crop-selectivity assay; type: organism-based; conditions: in vivo, other, 360 h
Abutilon theophrasti = assay: Herbicidal activity against Abutilon theophrasti (velvetleaf) assessed as weed growth inhibition at 75 g/ha post-emergence treatment […]; type: functional; conditions: read-out: GI; in short: as §1
Gossypium [18] = assay: Phytotoxicity against Gossypium (cotton) assessed as growth inhibition at 150 g/ha pre-emergence treatment measured after 15 days by crop-selectivity assay; type: organism-based; conditions: in vivo, other, 360 h
[19] = Phytotoxicity against Oryza sativa (rice) assessed as growth inhibition at 150 g/ha pre-emergence treatment measured after 15 days by crop-selectivity assay; type: organism-based; conditions: in vivo, read-out: GI
Chenopodium album [20] = assay: Herbicidal activity against fat hen Chenopodium album assessed as weed growth inhibition at 75 g/ha post-emergence treatment […]; type: functional; conditions: read-out: GI; in short: as §1
Zea mays [21] = assay: Phytotoxicity against Zea mays (maize) assessed as growth inhibition at 15 g/ha pre-emergence treatment measured after 15 days by crop-selectivity assay; type: organism-based; conditions: in vivo, other, 360 h; in short: as §2
Echinochloa crus-galli [22] = assay: Herbicidal activity against Echinochloa crus-galli (barnyard grass) (barnyard grass) assessed as weed growth inhibition at 75 g/ha post-emergence treatment […]; type: functional; conditions: read-out: GI; in short: as §1
Setaria viridis [23] = assay: Herbicidal activity against Setaria viridis (green foxtail) assessed as weed growth inhibition at 75 g/ha pre-emergence treatment […]; type: functional; conditions: read-out: GI; in short: as §1
Glycine max [24] = assay: Phytotoxicity against Glycine max (soybean) assessed as growth inhibition at 30 g/ha pre-emergence treatment measured after 15 days by crop-selectivity assay; type: organism-based; conditions: in vivo, other, 360 h
[25] = Phytotoxicity against Zea mays (maize) assessed as growth inhibition at 7.5 g/ha post-emergence treatment measured after 15 days by crop-selectivity assay; type: organism-based; conditions: in vivo, read-out: GI; in short: as §2
[26] = Phytotoxicity against Gossypium (cotton) assessed as growth inhibition at 7.5 g/ha post-emergence treatment measured after 15 days by crop-selectivity assay; type: organism-based; conditions: in vivo, read-out: GI
[27] = Phytotoxicity against Oryza sativa (rice) assessed as growth inhibition at 15 g/ha post-emergence treatment measured after 15 days by crop-selectivity assay; type: organism-based; conditions: in vivo, read-out: GI
[28] = Phytotoxicity against Zea mays (maize) assessed as growth inhibition at 15 g/ha post-emergence treatment measured after 15 days by crop-selectivity assay; type: organism-based; conditions: in vivo, read-out: GI; in short: as §2
Zea mays [29] = assay: Phytotoxicity against Zea mays (maize) assessed as growth inhibition at 30 g/ha pre-emergence treatment measured after 15 days by crop-selectivity assay; type: organism-based; conditions: in vivo, other, 360 h; in short: as §2
[30] = Phytotoxicity against Zea mays (maize) assessed as growth inhibition at 30 g/ha post-emergence treatment measured after 15 days by crop-selectivity assay; type: organism-based; conditions: in vivo, read-out: GI; in short: as §2
[31] = Phytotoxicity against Oryza sativa (rice) assessed as growth inhibition at 30 g/ha pre-emergence treatment measured after 15 days by crop-selectivity assay; type: organism-based; conditions: in vivo, read-out: GI
[32] = Phytotoxicity against Glycine max (soybean) assessed as growth inhibition at 30 g/ha post-emergence treatment measured after 15 days by crop-selectivity assay; type: organism-based; conditions: in vivo, read-out: GI
Digitaria sanguinalis [33] = assay: Herbicidal activity against crabgrass Digitaria sanguinalis(hairy crabgrass) assessed as weed growth inhibition at 75 g/ha post-emergence treatment […]; type: functional; conditions: read-out: GI; in short: as §1
[34] = Phytotoxicity against Glycine max (soybean) assessed as growth inhibition at 150 g/ha pre-emergence treatment measured after 15 days by crop-selectivity assay; type: organism-based; conditions: in vivo, read-out: GI
[35] = Phytotoxicity against Gossypium (cotton) assessed as growth inhibition at 30 g/ha post-emergence treatment measured after 15 days by crop-selectivity assay; type: organism-based; conditions: in vivo, read-out: GI
[36] = test system: Brassica rapa subsp. oleifera; assay: Phytotoxicity against Brassica rapa subsp. oleifera assessed as growth inhibition at 7.5 g/ha pre-emergence treatment measured after 15 days by crop-selectivity assay; type: organism-based; conditions: in vivo, other, 360 h

Compound	growth inhibition (GI) (Glycine max [1])	inhibition of growth at 75 g/ha (Chenopodium album [2])	inhibition at 360 h [3]	growth inhibition (GI) (Gossypium [4])	inhibition of growth at 75 g/ha (Setaria viridis [5])	inhibition of growth at 75 g/ha (Digitaria sanguinalis [6])	inhibition of growth at 75 g/ha (Amaranthus blitum)	inhibition at 360 h [7]	inhibition at 360 h [8]	inhibition at 360 h [9]	growth inhibition (GI) (Triticum aestivum)	inhibition at 360 h [10]	growth inhibition (GI) [11]	growth inhibition (GI) (Zea mays [12])	IC50 (Digitaria sanguinalis [13])	inhibition of growth at 75 g/ha (Echinochloa crus-galli [14])	inhibition at 360 h [15]	inhibition at 360 h [16]	growth inhibition (GI) (Gossypium [17])	inhibition of growth at 75 g/ha (Abutilon theophrasti)	other results
C#CCN1C(=O)COc2cc(F)c(N3C(=O)c4ccc(F)cc4C3=O)cc21	Non-toxic	> 80%	> 10%	Non-toxic	> 80%	> 80%	> 80%	> 10%	> 10%	> 10%	Non-toxic	> 10%	Non-toxic	Non-toxic	4.8 g/ha	> 80%	> 10%	> 10%	Non-toxic	> 80%	growth inhibition (GI) (Gossypium [18]): Non-toxic; inhibition at 360 h [19]: > 10%; inhibition of growth at 75 g/ha (Chenopodium album [20]): > 80%; growth inhibition (GI) (Zea mays [21]): Non-toxic; inhibition of growth at 75 g/ha (Echinochloa crus-galli [22]): > 80%; inhibition of growth at 75 g/ha (Setaria viridis [23]): > 80%; growth inhibition (GI) (Glycine max [24]): Non-toxic; inhibition at 360 h [25]: 1%; inhibition at 360 h [26]: > 10%; inhibition at 360 h [27]: > 10%; inhibition at 360 h [28]: 1%; growth inhibition (GI) (Zea mays [29]): Non-toxic; inhibition at 360 h [30]: > 10%; inhibition at 360 h [31]: > 10%; inhibition at 360 h [32]: > 10%; inhibition of growth at 75 g/ha (Digitaria sanguinalis [33]): > 80%; inhibition at 360 h [34]: > 10%; inhibition at 360 h [35]: > 10%; growth inhibition (GI) [36]: Non-toxic
C#CCN1C(=O)COc2cc(F)c(N3C(=O)C4=C(CCCC4)C3=O)cc21 [FLUMIOXAZIN]	Non-toxic	> 80%	> 10%	Non-toxic	> 80%	> 80%	> 80%	> 10%	> 10%	> 10%	Non-toxic	> 10%	Non-toxic	Non-toxic	2.5 g/ha	> 80%	> 10%	> 10%	Non-toxic	> 80%	growth inhibition (GI) (Gossypium [18]): Non-toxic; inhibition at 360 h [19]: > 10%; inhibition of growth at 75 g/ha (Chenopodium album [20]): > 80%; growth inhibition (GI) (Zea mays [21]): Non-toxic; inhibition of growth at 75 g/ha (Echinochloa crus-galli [22]): > 80%; inhibition of growth at 75 g/ha (Setaria viridis [23]): > 80%; growth inhibition (GI) (Glycine max [24]): Non-toxic; inhibition at 360 h [25]: > 10%; inhibition at 360 h [26]: > 10%; inhibition at 360 h [27]: > 10%; inhibition at 360 h [28]: > 10%; growth inhibition (GI) (Zea mays [29]): Non-toxic; inhibition at 360 h [30]: > 10%; inhibition at 360 h [31]: > 10%; inhibition at 360 h [32]: > 10%; inhibition of growth at 75 g/ha (Digitaria sanguinalis [33]): > 80%; inhibition at 360 h [34]: > 10%; inhibition at 360 h [35]: > 10%; growth inhibition (GI) [36]: Non-toxic
